Compound activity deposited in PubChem BioAssay by The Scripps Research Institute Molecular Screening Center.
Only some compounds are listed: those with a hit (about 3.1% of all), similar ones and a draw of the others.
OX1R antag-1 – OX1R (HCRTR1) antagonists, primary screen, fluorescence, CHO/OX1R cells, Fluo-8 calcium, orexin A | inhibition, % at 5 µM | Fluo-8 calcium fluorescence | AID 434989, 2010 | Orexin/Hypocretin receptor type 1 (Homo sapiens), O43613 | 0.43% of 330,000 active;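 active = inhibition above its plate's threshold, mean inhibition of all tested compounds on the plate plus 3 SD, cut at about 37% in these data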;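 also: 0% = orexin A challenge wells and 100% = SB-334867-A antagonist wells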
CHO parental Ca – ATP-evoked calcium signal inhibitors, parental CHO, primary screen, counter-screen for OX1R antagonist project, cell-based, fluorescence, Fluo-8 calcium dye; 0.63% of 330,000 active; inhibition, % at 5.6 µM; parental CHO-K1, ATP-induced calcium, Fluo-8 fluorescence; AID 463079, 2010;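 active = inhibition above that plate's mean sample inhibition plus 3 SD, cut at about 26% in these data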;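 also: 0% = ATP-challenged DMSO wells and 100% = DMSO wells without ATP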
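test system = CHO parental line | reagent = ATP stimulus | measured by = intracellular calcium via Fluo-8 no-wash fluorescent dye | control set = ATP and no-ATP DMSO wells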
OX1R antag-2 – antagonists of human orexin 1 receptor (OX1R) | AID 485270, 2010 | inhibition, % at 6.6 µM | OX1R-expressing cells, FRET antagonist read-out | Orexin/Hypocretin receptor type 1 (Homo sapiens), O43613 | 1.8% of 330,000 active; in the data active = inhibition mostly above about 38%, no sharp cut-off; inactive = mostly below about 40%;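 also: 0% = agonist challenge alone and 100% = reference antagonist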
GalR3 antagonist – GalR3 antagonists in HEK293 cells, primary screen, cell-based, fluorescence readout; Galanin receptor type 3 (Homo sapiens), O60755; HEK293 GalR3-CNG cAMP membrane potential fluorescence; galR3 body fused to GalR1 C-terminus; inhibition, % at 3 µM; 0.44% of 360,000 active; AID 651719, 2012;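 active = inhibition above the screen-wide average plus 3 SD, cut at about 13% in these data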;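 also: forskolin and galanin both at EC90 stimulate the cells; cAMP rise reported by CNG channel membrane potential dye signal; 0% = forskolin plus galanin with DMSO and 100% = forskolin alone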
Target sequence (O60755 1-299 limits assumed): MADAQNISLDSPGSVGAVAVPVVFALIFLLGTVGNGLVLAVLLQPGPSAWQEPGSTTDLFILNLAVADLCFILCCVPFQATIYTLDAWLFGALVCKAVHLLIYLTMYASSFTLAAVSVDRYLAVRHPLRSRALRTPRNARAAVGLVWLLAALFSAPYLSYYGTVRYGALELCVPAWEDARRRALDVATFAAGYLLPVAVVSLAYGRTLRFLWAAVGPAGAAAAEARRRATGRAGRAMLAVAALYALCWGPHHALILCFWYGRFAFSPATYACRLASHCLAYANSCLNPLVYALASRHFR
GPR7 antagonist – GPR7 receptor antagonists, primary screen, cell-based, fluorescence, single concentration | 1.1% of 290,000 active | AID 1861, 2009 | Neuropeptides B/W receptor type 1 (Homo sapiens), P48145 | inhibition, % at 4.4 µM | GPR7-expressing cells, fluorescence antagonist assay; in the data active = inhibition above about 16%, passing the limit was not always enough;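 also: cells stimulated with the agonist NPW; 0% = agonist with vehicle and 100% = vehicle without agonist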
Target sequence (P48145 whole entry, looked up): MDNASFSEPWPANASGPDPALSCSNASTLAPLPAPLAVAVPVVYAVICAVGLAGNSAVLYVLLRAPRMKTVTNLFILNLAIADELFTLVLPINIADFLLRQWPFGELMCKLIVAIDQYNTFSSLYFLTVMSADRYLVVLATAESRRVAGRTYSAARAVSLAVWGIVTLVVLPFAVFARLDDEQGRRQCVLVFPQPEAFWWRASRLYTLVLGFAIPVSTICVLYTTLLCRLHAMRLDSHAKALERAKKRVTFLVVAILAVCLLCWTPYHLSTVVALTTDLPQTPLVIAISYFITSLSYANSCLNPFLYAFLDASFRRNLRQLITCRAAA
GalR3 conf – GalR3 antagonist hit confirmation, cell-based, fluorescence, triplicate; shares compounds with GalR3 antagonist; HEK293 GalR3 CNG cAMP biosensor, membrane potential fluorescence; galR3 fused to GalR1 carboxy tail; challenged with forskolin and galanin at EC90; inhibition, % at 3 µM; 59% of 1,600 active;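 active = inhibition above the primary screen's cutoff, the mean inhibition of all screened compounds plus 3 SD, cut at about 13% in these data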;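 also: 0% = forskolin plus galanin and 100% = forskolin alone with DMSO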
HEK-CNG parental – nonspecific cAMP agonists in parental HEK-CNG cells, counter-screen for GalR3 antagonist project, cell-based, fluorescence, high throughput; shares compounds with GalR3 antagonist; HEK293-CNG parental cells, cAMP membrane potential fluorescence; normalised: DMSO wells 0%, forskolin wells 100%; activation, % at 3 µM; 10% of 1,600 active; AID 652268, 2013; in the data active = activation above about 1.3%
An asterisk follows results filed as active; . = no result given.

SMILES	OX1R antag-1	CHO parental Ca	OX1R antag-2	GalR3 antagonist	GPR7 antagonist	GalR3 conf	HEK-CNG parental
CC1(C)CC(=O)C/C(=N/NC(=O)COc2ccc(Cl)cc2Cl)C1	-24.4	-13.1	7.6	-4.3	-13.2	.	.
CCOC(=O)C(=Cc1ccc(OCc2ccc([N+](=O)[O-])cc2)c(OC)c1)C(=O)OCC	-15.7	-0.8	18.7	.	2.2	4.6	-0.2
Cc1ccc(S(=O)(=O)NC(=O)NC(C)c2ccc(F)cc2)cc1 (stereo unspecified)	10.6	-10.3	-1.2	-6.8	-9.4	.	.
CCCN1CCCCC(NC(=O)c2ccccc2OC)C1=O (stereo unspecified)	.	.	.	-7.1	.	.	.
CCc1c(C)nc2ncnn2c1NCCc1ccc(OC)cc1	10.0	7.3	27.1	14.5*	22.2	59.0*	0.2
CC(=O)OCC(=O)Nc1ccc(Cl)cc1Cl	-15.8	-2.4	4.9	18.8*	3.9	0.0	0.1
Cc1cc(C)c2cc(C=O)c(Cl)nc2c1	-6.8	-6.7	2.3	15.3*	6.6	39.7*	2.7*
N#C/C(=C\c1ccccc1)C(=O)Nc1nncs1	-18.9	-13.8	3.9	15.5*	-1.8	8.9	0.3
O=C(N[C@@H](Cc1cccnc1)C(=O)N1CCC[C@H]1C(=O)NCCc1ccccc1Cl)c1ccc(Cl)cc1Cl	.	.	.	-4.7	.	.	.
Cc1ccc(N2C(=O)c3cccc4c([N+](=O)[O-])ccc(c34)C2=O)c2cccnc12	15.0	-15.6	17.8	14.1*	-9.0	17.3*	0.5
Cc1cc(=O)[nH]c(N/N=C/c2ccc(Cl)c([N+](=O)[O-])c2)n1	-18.7	0.0	4.0	13.7*	-19.7	1.8	0.2
COC(CNC(=O)C1CC(=O)N(CCc2ccc(C)cc2)C1)OC (stereo unspecified)	-14.2	1.5	-6.7	-9.8	-10.4	.	.
CCN(CC)c1ccc(/C=C(/C#N)C(=O)NC(C)C)o1	0.3	5.8	46.1	12.9*	-3.6	-2.4	-0.1
CCOCCOC(=O)c1ccc(NC(=O)c2cc3ccccc3o2)cc1	.	.	.	-2.3	.	.	.
O=C(Cc1ccsc1)N1CCc2c([nH]c3ccccc23)C1c1ccccn1 (stereo unspecified)	-27.4	-18.0	19.8	15.7*	-3.3	-0.7	0.3
CC(C)(C)OC(=O)NCc1ccc(CNC(=O)c2nc[nH]c2C(=O)NCc2ccc(CNC(=O)OC(C)(C)C)cc2)cc1	20.5	1.8	0.0	-1.3	.	.	.
O=S(=O)(c1ccc(Cl)cc1)N1CCN(S(=O)(=O)N2CCCCCC2)CC1	-13.5	3.8	8.4	16.1*	-3.6	3.3	-0.2
Cc1cc(Br)cn2c(Cc3cccc(Cl)c3)c(-c3ccco3)nc12	.	.	.	40.2*	.	41.2*	0.3
Cc1c(NC(=O)C(C)OC(=O)c2cc(-c3cccc4ccccc34)nc3ccccc23)c(=O)n(-c2ccccc2)n1C (stereo unspecified)	-21.9	-16.8	19.1	-4.9	-7.5	.	.
CCCC(=O)C1=C(O)C(C(=O)OC)C(C)(C)CC1=NCCc1ccccc1 (stereo unspecified)	-24.8	-5.7	0.4	-11.5	-7.8	.	.
O=C(NCCN1C(=O)S/C(=C\c2ccc(OC(F)F)cc2)C1=O)c1cnccn1	-4.0	-1.4	31.2	14.7*	7.2	5.8	1.1
CCC(Sc1nc2n[nH]c(C)c2c(=N)n1-c1cccc(Cl)c1C)C(=O)N(CC)CC (stereo unspecified)	-4.1	-34.5	6.3	16.6*	-9.4	71.1*	1.0
CC[C@@H]1CCC[C@@H](O)[C@@H](C)C(=O)O[C@H](C)[C@@H](C)C/C=C(C)/C(OC)=C\C(=O)N(C)C([C@@H](C)CC)C(=O)N(C)[C@@H](C(C)C)C(=O)N(C)[C@@H](COC)C(=O)N2CCC[C@H]2C(=O)N(C)[C@@H](C(C)C)C(=O)N2CCC[C@H]2C(=O)O1 (stereo partly specified)	.	.	.	100.5*	.	115.3*	-1.2
Cc1nn(-c2ccccc2)nc1C(=O)Nc1ccccc1C(=O)NCC1CC1	.	.	.	-8.3	.	.	.
COc1cc(C(=O)NC2CCN(C)CC2)ccc1Nc1ncc2c(n1)N(C1CCCCC1)CCC(=O)N2C	.	.	.	19.4*	.	13.2*	0.4
SMILES	OX1R antag-1	CHO parental Ca	OX1R antag-2	GalR3 antagonist	GPR7 antagonist	GalR3 conf	HEK-CNG parental
Cc1ccc(CNC(=O)[C@H]2O[C@@H](n3cnc4c(N)ncnc43)[C@H](O)[C@@H]2O)o1	.	.	.	81.2*	.	78.0*	0.1
O=[N+]([O-])c1cccc(C2=NCCC(c3ccccc3)O2)c1 (stereo unspecified)	-10.3	-10.3	30.9	22.0*	-0.1	4.1	0.1
CC(=O)N1Cc2ccccc2CC1C(=O)NCc1ccccc1F (stereo unspecified)	-2.3	-7.9	1.5	-6.5	-3.4	.	.
CCCN=C1N(CC)C[C@@H]2[C@@H]3C(=O)N(C)C(=O)[C@@H]3[C@](C)(C(=O)OC)N12	8.0	4.0	9.9	-2.6	.	.	.
CCOc1ccc(S(=O)(=O)NCCC(=O)NCCOc2ccccc2)cc1	-1.6	-19.2	8.2	0.9	.	.	.
C=CCNC(=O)C(=O)Nc1cc2c3c(c1)CCC(=O)N3CCC2	-1.1	-9.0	11.2	-9.0	1.5	.	.
CCOc1ccc2noc3c2c1C(=O)c1ccccc1-3	31.9	28.3	49.9	-1.4	-3.0	.	.
Cc1csc(=O)n1CCC(=O)OCC(=O)Nc1ccc(Cl)cn1	-21.4	-10.4	17.4	-2.0	.	.	.
CCn1nnnc1SCC(=O)Nc1ccc(F)cc1	0.6	11.7	13.6	14.2*	2.7	71.0*	0.1
COCCCn1c(=N)c(C(=O)NCc2ccc3c(c2)OCO3)cc2c(=O)n3cccc(C)c3nc21	.	.	.	-0.6	.	.	.
Nc1nnc(SCC(=O)NCCOc2ccccc2)s1	0.4	-11.2	24.1	17.9*	3.0	4.5	0.1
Nc1ncnc2c1ncn2[C@@H]1O[C@H](C(=O)NS(=O)(=O)c2ccccc2[N+](=O)[O-])[C@@H](O)[C@H]1O	.	.	.	38.6*	.	27.4*	0.3
Cc1ccccc1NC(=O)CNc1ccc(Cl)c(C(F)(F)F)c1	-11.6	-9.8	18.4	13.8*	4.8	1.6	0.1
CC(C)[C@H](CN1CCC[C@H]1CN1C(N)=NC[C@H]1C(C)C)N1C[C@@H](Cc2ccccc2)N(CCCC2CCCC2)C1=N	-4.0	-0.8	-4.8	.	.	.	.
COc1ccc(N2C(=O)CC(NCc3ccc(F)cc3)C2=O)cc1 (stereo unspecified)	-20.5	-3.2	7.2	14.6*	-12.2	14.5*	0.0
CC(=O)c1c(C)[nH]c(C(=O)COc2cc(C)ccc2C(C)C)c1C	62.2*	74.1*	84.4*	72.8*	24.8*	112.8*	-0.1
CC1CCN(C(=O)CSc2nc(=O)n3ccccc3n2)CC1	-7.1	-17.0	2.0	-2.9	.	.	.
